The nature of series [1]: Intrinsic clearance in mouse liver microsomes assessed per mg protein incubated up to 30 mins in presence of NADPH by LC-MS/MS analysis. The class given is ADME, Microsome. The following applies: […].
Series [2] has as its target Transient receptor potential cation channel subfamily M member 4 (Homo sapiens, UniProt Q8TD43). Kind of series: Agonist activity at human TRPM4 expressed in CHO cells assessed as change in membrane potential by FLIPR assay.
A short description of series [3]: Protein binding in human plasma assessed as unbound fraction measured after 5 hrs by equilibrium dialysis based HPLC/UPLC-MS/MS analysis. The class given is ADME, cell-free.
The nature of series [4]: Apparent permeability across apical to basolateral membrane in human Caco-2 cells incubated for 30 mins by LC-MS/MS analysis. The series is classed as ADME, cell-based. A general note: Caco-2 monolayers are a common model of the intestinal barrier.
Series [5] can be described thus: Efflux ratio of apparent permeability across basolateral to apical over apical to basolateral membrane in human Caco-2 cells incubated for 30 mins by LC-MS/MS analysis. The class given is ADME, cell-based.
Series [6] deals with Transient receptor potential cation channel subfamily A member 1 (Homo sapiens, UniProt O75762). Kind of series: Agonist activity at human TRPA1 expressed in HEK cells assessed as increase in menthol-induced intracellular calcium level incubated for 2 hrs by FLIPR assay. The class given is cell-based. The method, boiled down: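 HEK cells stably expressing hTRPA1, plated at 20,000/well 24 h ahead, loaded with calcium-6 dye plus 2.5 mM probenecid for 2 h at 37 °C. First FLIPR addition: 11-point 1:3 concentration series, read for 5 min, scaled to (−)menthol 1 mM final (100% control); pEC50 fitted. Final DMSO 0.5%; run at 37 °C.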
(In general: Calcium assays in cells follow changes in intracellular calcium, usually with a dye or a luminescent sensor.)

Series [7] deals with Transient receptor potential cation channel subfamily V member 1 (Homo sapiens, UniProt Q8NER1). In words: Agonist activity at human TRPV1 expressed in CHO cells assessed as increase in capsaicin-induced intracellular calcium level measured after 1 hr by FLIPR assay. The series is classed as cell-based. The method, boiled down:
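CHO cells stably expressing hTRPV1, plated at 10,000/well 24 h before the assay. Loaded with calcium-6 dye plus 2.5 mM probenecid for 1 h at 37 °C and 1 h at rt. FLIPR dual-addition protocol; agonist potency derived as pEC50.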

Series [8] deals with Transient receptor potential cation channel subfamily V member 4 (Homo sapiens, UniProt Q9HBA0). In words: Agonist activity at human TRPV4 expressed in HEK cells assessed as increase in GSK1016790A-induced intracellular calcium level measured after 1 hr by FLIPR assay. The series is classed as cell-based.
The nature of series [9]: Intrinsic clearance in human liver microsomes assessed per mg protein incubated up to 30 mins in presence of NADPH by LC-MS/MS analysis. The class given is ADME, Microsome. Conditions: […].
The target of series [10] is T1, Transient receptor potential cation channel subfamily M member 5 (Mus musculus, UniProt Q9JJH7).
T1 sequence (Q9JJH7 whole entry): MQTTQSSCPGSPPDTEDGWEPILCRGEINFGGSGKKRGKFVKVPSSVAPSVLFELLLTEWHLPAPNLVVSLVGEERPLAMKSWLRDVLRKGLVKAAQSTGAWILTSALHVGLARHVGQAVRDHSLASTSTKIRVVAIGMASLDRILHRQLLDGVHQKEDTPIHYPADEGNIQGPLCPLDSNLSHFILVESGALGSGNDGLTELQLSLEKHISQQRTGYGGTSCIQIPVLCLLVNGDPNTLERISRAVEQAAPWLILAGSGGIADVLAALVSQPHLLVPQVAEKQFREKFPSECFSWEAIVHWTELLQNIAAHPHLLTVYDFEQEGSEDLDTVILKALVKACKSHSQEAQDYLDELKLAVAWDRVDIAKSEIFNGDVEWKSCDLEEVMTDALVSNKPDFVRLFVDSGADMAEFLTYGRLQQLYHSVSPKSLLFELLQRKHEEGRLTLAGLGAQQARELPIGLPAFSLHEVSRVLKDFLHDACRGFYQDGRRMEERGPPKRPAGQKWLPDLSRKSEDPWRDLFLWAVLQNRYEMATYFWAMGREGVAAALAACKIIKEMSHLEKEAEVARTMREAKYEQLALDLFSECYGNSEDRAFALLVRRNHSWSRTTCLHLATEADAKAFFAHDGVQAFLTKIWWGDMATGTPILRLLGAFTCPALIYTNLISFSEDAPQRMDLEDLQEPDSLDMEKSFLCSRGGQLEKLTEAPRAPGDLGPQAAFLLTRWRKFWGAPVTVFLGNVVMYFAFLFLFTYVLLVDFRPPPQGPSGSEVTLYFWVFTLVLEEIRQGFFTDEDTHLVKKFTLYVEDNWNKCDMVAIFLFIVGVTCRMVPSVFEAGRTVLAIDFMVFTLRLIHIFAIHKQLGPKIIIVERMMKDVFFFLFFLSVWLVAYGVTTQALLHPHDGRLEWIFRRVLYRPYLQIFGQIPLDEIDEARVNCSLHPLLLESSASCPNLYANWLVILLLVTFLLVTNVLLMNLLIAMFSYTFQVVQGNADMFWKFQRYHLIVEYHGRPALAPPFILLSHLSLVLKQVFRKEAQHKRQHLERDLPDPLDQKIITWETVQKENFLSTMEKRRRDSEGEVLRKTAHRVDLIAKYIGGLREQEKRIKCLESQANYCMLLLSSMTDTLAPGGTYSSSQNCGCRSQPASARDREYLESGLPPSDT
In words: Agonist activity at mouse TRPM5 expressed in CHO-K1 cells maintained at 80 mV final holding potential by syncroPatch assay. The class given is cell-based. The essentials: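 SyncroPatch 384 whole-cell recording at rt on CHO-K1 cells stably expressing human or mouse TRPM5. Intracellular solution had 2 mM Na-ATP and 5 μM free Ca2+. Cumulative doses 0.03–31.6 μM in 0.5% DMSO, 150 s each after 180 s vehicle. Current measured at the end of the +80 mV step, normalized to vehicle; pEC50 is the mean of ≥2 independent experiments.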

Series [11] can be described thus: Solubility of the compound in phospahte-buffered saline buffer at pH 7.4 incubated for 2 hrs by HPLC/UV analysis. The class given is physicochemical. The following applies: phosphate-buffered saline.

One may read the pEC50 as the negative decadic logarithm of the EC50, by convention in mol/L. As a reminder, the fraction unbound is the share of the substance not bound to proteins or other matrix. The Papp A→B is how fast a substance crosses the layer from the apical side. A word on the efflux ratio: it is the permeability from basolateral to apical divided by that in the opposite direction, in the common usage. The term solubility denotes the dissolved amount per volume that the medium holds. Low readings indicate a poorly soluble substance, high ones a readily soluble substance.

pEC50: −log10 of the molar value. Converted amounts (≈) assume the structure as drawn. A value given as a limit tells only on which side of the number the result lay.

Chain of Transient receptor potential cation channel subfamily M member 4 (Q8TD43 whole entry): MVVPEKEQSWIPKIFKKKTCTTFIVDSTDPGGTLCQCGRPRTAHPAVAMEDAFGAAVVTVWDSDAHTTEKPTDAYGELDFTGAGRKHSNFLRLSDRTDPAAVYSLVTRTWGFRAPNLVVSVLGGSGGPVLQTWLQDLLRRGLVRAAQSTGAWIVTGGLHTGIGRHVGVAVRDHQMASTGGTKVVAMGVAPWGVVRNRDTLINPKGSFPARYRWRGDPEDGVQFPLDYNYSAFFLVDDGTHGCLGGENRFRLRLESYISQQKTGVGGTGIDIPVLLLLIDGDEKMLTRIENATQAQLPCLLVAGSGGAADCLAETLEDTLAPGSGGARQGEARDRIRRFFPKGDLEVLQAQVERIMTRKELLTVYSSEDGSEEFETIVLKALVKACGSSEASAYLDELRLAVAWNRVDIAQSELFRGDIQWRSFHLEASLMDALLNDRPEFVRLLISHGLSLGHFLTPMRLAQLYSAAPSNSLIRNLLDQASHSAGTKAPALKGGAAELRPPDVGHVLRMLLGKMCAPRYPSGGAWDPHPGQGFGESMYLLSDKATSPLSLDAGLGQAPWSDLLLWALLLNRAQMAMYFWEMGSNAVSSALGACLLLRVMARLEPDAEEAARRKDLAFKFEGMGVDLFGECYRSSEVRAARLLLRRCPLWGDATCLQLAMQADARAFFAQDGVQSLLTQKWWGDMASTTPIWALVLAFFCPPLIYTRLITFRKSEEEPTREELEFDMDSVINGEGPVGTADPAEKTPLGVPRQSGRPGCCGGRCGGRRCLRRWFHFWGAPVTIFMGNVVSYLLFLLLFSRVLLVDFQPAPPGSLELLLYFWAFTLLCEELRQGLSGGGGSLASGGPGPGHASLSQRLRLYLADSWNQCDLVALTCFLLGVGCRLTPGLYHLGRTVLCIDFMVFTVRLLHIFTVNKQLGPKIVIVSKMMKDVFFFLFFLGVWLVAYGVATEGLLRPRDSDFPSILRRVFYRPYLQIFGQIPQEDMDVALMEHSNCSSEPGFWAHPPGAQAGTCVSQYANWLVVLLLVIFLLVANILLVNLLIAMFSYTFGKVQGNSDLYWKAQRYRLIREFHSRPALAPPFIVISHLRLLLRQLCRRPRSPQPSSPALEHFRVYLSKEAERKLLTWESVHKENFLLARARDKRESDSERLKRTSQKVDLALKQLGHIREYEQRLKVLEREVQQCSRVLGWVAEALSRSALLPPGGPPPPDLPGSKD
Chain of Transient receptor potential cation channel subfamily A member 1 (O75762 whole entry): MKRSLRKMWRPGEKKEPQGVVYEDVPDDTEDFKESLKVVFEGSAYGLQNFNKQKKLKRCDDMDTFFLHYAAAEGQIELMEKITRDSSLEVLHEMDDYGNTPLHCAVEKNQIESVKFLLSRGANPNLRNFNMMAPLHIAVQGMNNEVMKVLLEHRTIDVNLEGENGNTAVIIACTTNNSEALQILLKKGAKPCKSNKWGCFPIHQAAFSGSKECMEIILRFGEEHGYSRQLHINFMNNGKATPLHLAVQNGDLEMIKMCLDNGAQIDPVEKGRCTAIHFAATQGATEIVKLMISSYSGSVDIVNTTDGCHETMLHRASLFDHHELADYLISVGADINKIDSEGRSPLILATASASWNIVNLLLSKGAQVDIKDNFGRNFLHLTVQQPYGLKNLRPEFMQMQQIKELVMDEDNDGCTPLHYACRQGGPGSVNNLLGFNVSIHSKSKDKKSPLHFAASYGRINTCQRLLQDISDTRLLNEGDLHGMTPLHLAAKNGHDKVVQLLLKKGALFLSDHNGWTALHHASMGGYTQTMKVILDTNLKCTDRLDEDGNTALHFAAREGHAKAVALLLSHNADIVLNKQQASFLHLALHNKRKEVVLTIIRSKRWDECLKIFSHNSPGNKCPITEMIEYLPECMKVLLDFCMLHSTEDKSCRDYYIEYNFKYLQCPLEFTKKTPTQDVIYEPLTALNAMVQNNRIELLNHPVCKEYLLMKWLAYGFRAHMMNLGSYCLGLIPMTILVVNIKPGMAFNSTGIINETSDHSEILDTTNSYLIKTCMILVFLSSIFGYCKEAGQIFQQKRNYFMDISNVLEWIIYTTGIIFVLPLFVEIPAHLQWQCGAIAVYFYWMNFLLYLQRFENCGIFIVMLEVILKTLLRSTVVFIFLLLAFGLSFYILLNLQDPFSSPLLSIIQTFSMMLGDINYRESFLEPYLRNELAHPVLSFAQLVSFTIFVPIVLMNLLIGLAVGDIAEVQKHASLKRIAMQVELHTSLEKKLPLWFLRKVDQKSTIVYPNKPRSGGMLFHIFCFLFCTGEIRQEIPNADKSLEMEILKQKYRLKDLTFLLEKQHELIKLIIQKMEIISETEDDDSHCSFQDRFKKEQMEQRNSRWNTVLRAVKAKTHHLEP
Chain of Transient receptor potential cation channel subfamily V member 1 (Q8NER1 whole entry): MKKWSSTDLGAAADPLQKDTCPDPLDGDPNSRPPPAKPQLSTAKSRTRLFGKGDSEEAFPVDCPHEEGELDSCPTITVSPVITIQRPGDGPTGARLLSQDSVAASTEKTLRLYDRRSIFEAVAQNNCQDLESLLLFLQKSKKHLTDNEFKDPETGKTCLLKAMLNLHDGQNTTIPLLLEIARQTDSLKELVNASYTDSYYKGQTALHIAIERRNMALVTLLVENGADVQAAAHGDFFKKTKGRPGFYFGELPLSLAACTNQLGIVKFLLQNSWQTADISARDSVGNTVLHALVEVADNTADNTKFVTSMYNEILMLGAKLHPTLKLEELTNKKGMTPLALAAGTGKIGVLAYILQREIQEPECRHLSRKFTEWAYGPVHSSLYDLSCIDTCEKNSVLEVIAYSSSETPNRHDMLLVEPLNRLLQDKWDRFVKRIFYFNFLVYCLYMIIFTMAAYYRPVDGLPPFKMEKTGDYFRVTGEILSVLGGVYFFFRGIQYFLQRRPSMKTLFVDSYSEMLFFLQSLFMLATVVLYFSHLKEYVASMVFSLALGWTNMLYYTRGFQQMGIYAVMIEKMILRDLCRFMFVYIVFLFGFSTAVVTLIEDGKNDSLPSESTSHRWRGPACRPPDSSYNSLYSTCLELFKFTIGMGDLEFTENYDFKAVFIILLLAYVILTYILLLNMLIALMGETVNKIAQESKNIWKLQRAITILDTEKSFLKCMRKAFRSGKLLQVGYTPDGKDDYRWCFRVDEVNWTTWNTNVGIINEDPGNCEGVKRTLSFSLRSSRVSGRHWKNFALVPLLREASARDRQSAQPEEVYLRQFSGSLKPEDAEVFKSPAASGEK
Chain of Transient receptor potential cation channel subfamily V member 4 (Q9HBA0 whole entry): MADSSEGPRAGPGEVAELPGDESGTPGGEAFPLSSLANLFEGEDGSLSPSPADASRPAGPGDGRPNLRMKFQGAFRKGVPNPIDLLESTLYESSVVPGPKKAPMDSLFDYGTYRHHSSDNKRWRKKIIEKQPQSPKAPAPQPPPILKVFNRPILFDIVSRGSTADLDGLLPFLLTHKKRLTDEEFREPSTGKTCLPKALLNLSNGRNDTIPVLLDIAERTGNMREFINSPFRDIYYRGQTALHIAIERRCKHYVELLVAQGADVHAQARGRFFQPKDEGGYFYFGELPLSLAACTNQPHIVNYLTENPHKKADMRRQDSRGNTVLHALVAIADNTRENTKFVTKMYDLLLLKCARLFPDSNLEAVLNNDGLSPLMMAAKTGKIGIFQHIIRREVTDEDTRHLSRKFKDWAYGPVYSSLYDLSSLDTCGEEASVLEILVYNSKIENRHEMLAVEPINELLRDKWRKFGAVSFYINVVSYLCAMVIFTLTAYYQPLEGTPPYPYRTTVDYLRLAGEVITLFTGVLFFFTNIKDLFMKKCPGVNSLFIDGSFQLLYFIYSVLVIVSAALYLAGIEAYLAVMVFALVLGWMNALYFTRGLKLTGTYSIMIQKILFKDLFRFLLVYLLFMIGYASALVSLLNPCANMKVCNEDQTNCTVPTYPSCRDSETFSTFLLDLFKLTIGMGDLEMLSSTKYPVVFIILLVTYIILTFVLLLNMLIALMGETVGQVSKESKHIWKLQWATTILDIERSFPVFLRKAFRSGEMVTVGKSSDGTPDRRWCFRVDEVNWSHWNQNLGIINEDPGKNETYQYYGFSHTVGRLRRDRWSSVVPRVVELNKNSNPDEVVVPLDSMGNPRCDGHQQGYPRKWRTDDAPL

In the case of `Clc1cnc(CNc2ccc3sncc3c2)s1`, the microsomal CLint was 462 µL/min/mg in [1] and 193 µL/min/mg in series [9]. Besides, the pEC50 in series [2] is less than 4.20; in [6] it was 5.50; in [7], less than 4.80; in series [8], less than 4.80; in [10], 7.07. For the same compound, the fraction unbound at 5 h in [3] was less than 0.01. Besides, in [4], the Papp A→B at 0.5 h was determined as 12.6 ×10⁻⁶ cm/s. In addition, the efflux ratio at 0.5 h in series [5] amounted to 0.97. This compound gave a solubility at 2 h in series [11] of 50 µM (≈ 14.1 µg/mL).

With `Clc1cnc(CNc2ccc3cnsc3c2)s1`, the microsomal CLint was determined as 164 µL/min/mg in series [1] and 146 µL/min/mg in series [9]. Further, the pEC50 is less than 4.20 in [2]; 5.20 in series [6]; less than 4.80 in series [7]; less than 4.80 in [8]; 7.36 in [10]. The fraction unbound at 5 h in series [3] is less than 0.01. Further, the Papp A→B at 0.5 h in series [4] came to 10.7 ×10⁻⁶ cm/s. In series [5], the efflux ratio at 0.5 h worked out at 1.08. This compound yielded a solubility at 2 h in [11] of 511 µM (≈ 144 µg/mL).

Regarding `Clc1cnc(CNc2cc3sncc3cc2Cl)s1`, the microsomal CLint was determined as 520 µL/min/mg in [1] and 172 µL/min/mg in series [9]. In addition, the pEC50 in [2] is 5.50; in series [6] it was 5.50; in series [7] it was less than 4.80; in series [8], less than 4.80; in [10], 7.80. Further, the fraction unbound at 5 h in series [3] was less than 0.01. Moreover, in series [4], the Papp A→B at 0.5 h is 4.1 ×10⁻⁶ cm/s. For the same compound, in series [5], the efflux ratio at 0.5 h turned out to be 1.6. In series [11], this compound registered a solubility at 2 h of 30 µM (≈ 9.49 µg/mL).

These data come from ChEMBL document CHEMBL4823260, “From High-Throughput Screening to Target Validation: Benzo[d]isothiazoles as Potent and Selective Agonists of Human Transient Receptor Potential Cation Channel Subfamily M Member 5 Possessing In Vivo Gastrointestinal Prokinetic Activity in Rodents” (J Med Chem, 2021).
